According to ChEMBL document CHEMBL1148358, “DNA binding to guide the development of tetrahydroindeno[1,2-b]pyrido[4,3,2-de]quinoline derivatives as cytotoxic agents” (J Med Chem, 2004):

How the values were obtained:
Nucleic Acid [1] = assay: Relative DNA binding affinity was determined as difference in melting temperature (delta Tm) with the polynucleotide Poly (dAT)2 complex and alone Poly (dAT)2; type: nucleic-acid assay
PC-3 = assay: Cytotoxicity towards human prostate cancer PC 3 cell line was determined; type: functional, cell-based
Summary of the method: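 PC 3 cells kept in RPMI 1640 with 10% FCS were seeded at 3 × 10⁴ cells/well. After 3 days they were serum-starved for 24 h, then stimulated with 10 ng/mL EGF plus transferrin 50 ng/mL and selenium 50 pg/mL, with compounds added. Growth was read by MTT colorimetry after a further 72 h.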

Nucleic Acid [2] = assay: Apparent binding constant with calf thymus DNA measured by fluorescence assay
Nucleic Acid [3] = assay: Apparent binding constant with polynucleotide Poly (dAT)2 complex measured by fluorescence assay; type: nucleic-acid assay; conditions: in the assay text read “calf thymus DNA” for “polynucleotide Poly (dAT)2 complex”
Summary of the method: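 Ethidium displacement by fluorescence: excitation 515 nm, emission read over 550-700 nm, [ethidium]/[DNA] molar ratio 12.6:10, drug 0.01-100 µM in BPE buffer pH 7.1. C50 for ethidium displacement taken from a fitted curve; Kapp = (1.26 µM/C50) × K_ethidium, with K_ethidium = 10⁷ M^-1.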

Row | SMILES | ΔTm (Nucleic Acid [1]) [°C] | K app (Nucleic Acid [2]) [M⁻¹] | K app (Nucleic Acid [3]) [M⁻¹] | IC50 (PC-3) [nM]
1 | COc1cc2nc3c(c4c2c(c1OC)N(C(C)=O)CC4)Cc1cc(OCCCN)ccc1-3 | 6 | 293000 | – | > 1000
2 | COc1cc2nc3c(c4c2c(c1OC)NCC4)CCc1cc(O)ccc1-3 | 1.1 | – | 1600 | > 1000
3 | COc1cc2nc3c(c4c2c(c1OC)N(C(C)=O)CC4)Cc1ccccc1-3 | – | – | – | > 1000
4 | COc1cc2nc3c(c4c2c(c1OC)N(C(C)=O)CC4)Cc1cc(OCCCN2CCN(C)CC2)ccc1-3 | 3.8 | – | 3.58e+06 | > 1000
5 | COc1cc2nc3c(c4c2c(c1OC)N(C(=O)CN1CCN(C)CC1)CC4)Cc1cc(OCCN)ccc1-3 | 19.6 | – | 503000 | > 1000
6 | COc1cc2nc3c(c4c2c(c1OC)N(C(C)=O)CC4)Cc1cc(O)ccc1-3 | 3.1 | – | 677000 | > 1000
7 | COc1cc2nc3c(c4c2c(c1OC)NCC4)Cc1ccccc1-3 | 0 | – | 3100 | > 1000
8 | COc1cc2nc3c(c4c2c(c1OC)N(C(=O)CN1CCN(C)CC1)CC4)Cc1cc(OCCCN2CCN(C)CC2)ccc1-3 | 32.5 | – | 3.04e+06 | > 1000
9 | COc1ccc2c(c1)Cc1c-2nc2cc(OC)c(OC)c3c2c1CCN3C(C)=O | – | – | – | > 1000
10 | COc1cc2nc3c(c4c2c(c1OC)N(C(=O)CN1CCN(C)CC1)CC4)Cc1cc(OCCCN)ccc1-3 | 22.5 | 2.78e+06 | – | > 1000

The next lines start with results.

Row | ΔTm (Nucleic Acid [1]) [°C] | K app (Nucleic Acid [2]) [M⁻¹] | K app (Nucleic Acid [3]) [M⁻¹] | SMILES | IC50 (PC-3) [nM]
11 | 14.8 | – | 5.14e+06 | COc1cc2nc3c(c4c2c(c1OC)NCC4)Cc1cc(OCCN)ccc1-3 | > 1000
12 | 0 | – | 1700 | COc1ccc2c(c1)Cc1c-2nc2cc(OC)c(OC)c3c2c1CCN3 | > 1000
13 | 7 | – | 990000 | COc1cc2nc3c(c4c2c(c1OC)N(C(C)=O)CC4)Cc1cc(OCCN)ccc1-3 | > 1000
14 | 4 | 672000 | – | COc1cc2nc3c(c4c2c(c1OC)NCC4)Cc1cc(O)ccc1-3 | > 1000
15 | 10 | – | 301000 | COc1cc2nc3c(c4c2c(c1OC)NCC4)Cc1cc(OCCCN2CCN(C)CC2)ccc1-3 | 6.5
16 | 15.8 | – | 6.13e+06 | COc1cc2nc3c(c4c2c(c1OC)NCC4)Cc1cc(OCCCN)ccc1-3 | > 1000
